Data reported in ChEMBL document CHEMBL4689842, “EUbOPEN Chemogenomics Library wave 1” (2021).

System: U2OS
Assay: Multiplex assay against U2OS
Format: toxicity, cell-based
Conditions: human
In short: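 Cells were classed with CellPathfinder machine-learning gating, first as Hoechst high-intensity objects or normal cells, then (normal cells) as healthy, pyknosed or fragmented nuclei, and finally (pyknosed cells) as mitotic or apoptotic. Staining of live cells at seeding used Hoechst33342, BioTracker Green Microtubule Cytoskeleton Dye, MitoTracker Red and Annexin V Alexa Fluor 680, with imaging on a CQ1 microscope at 37°C and 5% CO2 after compound addition. Tubulin, mitochondrial-mass and membrane-permeability phenotypes are per cents of healthy-nucleus cells.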

[1] = 12 h, 1 µM, compound concentration 1 uM, replicate 1
[2] = 12 h, 1 µM, compound concentration 1 uM, replicate 2
[3] = 12 h, 10 µM, compound concentration 10 uM, replicate 1
[4] = 12 h, 10 µM, compound concentration 10 uM, replicate 2
[5] = 24 h, 1 µM, compound concentration 1 uM, replicate 1
[6] = 24 h, 1 µM, compound concentration 1 uM, replicate 2
[7] = 24 h, 10 µM, compound concentration 10 uM, replicate 1
[8] = 24 h, 10 µM, compound concentration 10 uM, replicate 2
[9] = 48 h, 1 µM, compound concentration 1 uM, replicate 1
[10] = 48 h, 1 µM, compound concentration 1 uM, replicate 2
[11] = 48 h, 10 µM, compound concentration 10 uM, replicate 1
[12] = 48 h, 10 µM, compound concentration 10 uM, replicate 2

CN(C)CC#Cc1ccc(OCCCc2sc(N3CCc4cccc(C(=O)Nc5nc6ccccc6s5)c4C3)nc2C(=O)O)c(F)c1 [A-1155463]
Population Apoptotic (%) [1]: 63% | Population Fragmented Nuclei (%) [1]: 13% | Population Healthy Nuclei (%) [1]: 65% | Population Hoechst High Intensity Objects (%) [1]: 12% | Population Membrane Permeable-Phenotype (%) [1]: 14% | Population Mitochondria Different-Phenotype (%) [1]: 14% | Population Mitotic Cells (%) [1]: 36% | Population Normal (%) [1]: 87% | Population Pyknosed Nuclei (%) [1]: 21% | Population Tubulin-Different-Phenotype (%) [1]: 11% | Total Cell Count [1]: 175 | Population Apoptotic (%) [2]: 66% | Population Fragmented Nuclei (%) [2]: 39% | Population Healthy Nuclei (%) [2]: 53% | Population Hoechst High Intensity Objects (%) [2]: 4% | Population Membrane Permeable-Phenotype (%) [2]: 13% | Population Mitochondria Different-Phenotype (%) [2]: 31% | Population Mitotic Cells (%) [2]: 33% | Population Normal (%) [2]: 95% | Population Pyknosed Nuclei (%) [2]: 7% | Population Tubulin-Different-Phenotype (%) [2]: 27% | Total Cell Count [2]: 86 | Population Apoptotic (%) [3]: 61% | Population Fragmented Nuclei (%) [3]: 25% | Population Healthy Nuclei (%) [3]: 55% | Population Hoechst High Intensity Objects (%) [3]: 6% | Population Membrane Permeable-Phenotype (%) [3]: 8% | Population Mitochondria Different-Phenotype (%) [3]: 15% | Population Mitotic Cells (%) [3]: 38% | Population Normal (%) [3]: 93% | Population Pyknosed Nuclei (%) [3]: 19% | Population Tubulin-Different-Phenotype (%) [3]: 13% | Total Cell Count [3]: 189 | Population Apoptotic (%) [4]: 86% | Population Fragmented Nuclei (%) [4]: 33% | Population Healthy Nuclei (%) [4]: 42% | Population Hoechst High Intensity Objects (%) [4]: 5% | Population Membrane Permeable-Phenotype (%) [4]: 24% | Population Mitochondria Different-Phenotype (%) [4]: 16% | Population Mitotic Cells (%) [4]: 13% | Population Normal (%) [4]: 94% | Population Pyknosed Nuclei (%) [4]: 23% | Population Tubulin-Different-Phenotype (%) [4]: 25% | Total Cell Count [4]: 133 | Population Apoptotic (%) [5]: 47% | Population Fragmented Nuclei (%) [5]: 19% | Population Healthy Nuclei (%) [5]: 58% | Population Hoechst High Intensity Objects (%) [5]: 5% | Population Membrane Permeable-Phenotype (%) [5]: 11% | Population Mitochondria Different-Phenotype (%) [5]: 15% | Population Mitotic Cells (%) [5]: 52% | Population Normal (%) [5]: 94% | Population Pyknosed Nuclei (%) [5]: 21% | Population Tubulin-Different-Phenotype (%) [5]: 6% | Total Cell Count [5]: 222 | Population Apoptotic (%) [6]: 50% | Population Fragmented Nuclei (%) [6]: 36% | Population Healthy Nuclei (%) [6]: 54% | Population Hoechst High Intensity Objects (%) [6]: 7% | Population Membrane Permeable-Phenotype (%) [6]: 13% | Population Mitochondria Different-Phenotype (%) [6]: 32% | Population Mitotic Cells (%) [6]: 50% | Population Normal (%) [6]: 92% | Population Pyknosed Nuclei (%) [6]: 9% | Population Tubulin-Different-Phenotype (%) [6]: 28% | Total Cell Count [6]: 92 | Population Apoptotic (%) [7]: 58% | Population Fragmented Nuclei (%) [7]: 20% | Population Healthy Nuclei (%) [7]: 51% | Population Hoechst High Intensity Objects (%) [7]: 5% | Population Membrane Permeable-Phenotype (%) [7]: 13% | Population Mitochondria Different-Phenotype (%) [7]: 23% | Population Mitotic Cells (%) [7]: 41% | Population Normal (%) [7]: 94% | Population Pyknosed Nuclei (%) [7]: 27% | Population Tubulin-Different-Phenotype (%) [7]: 12% | Total Cell Count [7]: 194 | Population Apoptotic (%) [8]: 81% | Population Fragmented Nuclei (%) [8]: 32% | Population Healthy Nuclei (%) [8]: 45% | Population Hoechst High Intensity Objects (%) [8]: 10% | Population Membrane Permeable-Phenotype (%) [8]: 20% | Population Mitochondria Different-Phenotype (%) [8]: 14% | Population Mitotic Cells (%) [8]: 18% | Population Normal (%) [8]: 89% | Population Pyknosed Nuclei (%) [8]: 22% | Population Tubulin-Different-Phenotype (%) [8]: 21% | Total Cell Count [8]: 135 | Population Apoptotic (%) [9]: 67% | Population Fragmented Nuclei (%) [9]: 24% | Population Healthy Nuclei (%) [9]: 46% | Population Hoechst High Intensity Objects (%) [9]: 10% | Population Membrane Permeable-Phenotype (%) [9]: 7% | Population Mitochondria Different-Phenotype (%) [9]: 18% | Population Mitotic Cells (%) [9]: 32% | Population Normal (%) [9]: 89% | Population Pyknosed Nuclei (%) [9]: 29% | Population Tubulin-Different-Phenotype (%) [9]: 10% | Total Cell Count [9]: 285 | Population Apoptotic (%) [10]: 77% | Population Fragmented Nuclei (%) [10]: 28% | Population Healthy Nuclei (%) [10]: 51% | Population Hoechst High Intensity Objects (%) [10]: 5% | Population Membrane Permeable-Phenotype (%) [10]: 19% | Population Mitochondria Different-Phenotype (%) [10]: 43% | Population Mitotic Cells (%) [10]: 22% | Population Normal (%) [10]: 94% | Population Pyknosed Nuclei (%) [10]: 20% | Population Tubulin-Different-Phenotype (%) [10]: 36% | Total Cell Count [10]: 117 | Population Apoptotic (%) [11]: 74% | Population Fragmented Nuclei (%) [11]: 26% | Population Healthy Nuclei (%) [11]: 32% | Population Hoechst High Intensity Objects (%) [11]: 9% | Population Membrane Permeable-Phenotype (%) [11]: 23% | Population Mitochondria Different-Phenotype (%) [11]: 38% | Population Mitotic Cells (%) [11]: 25% | Population Normal (%) [11]: 90% | Population Pyknosed Nuclei (%) [11]: 40% | Population Tubulin-Different-Phenotype (%) [11]: 11% | Total Cell Count [11]: 246 | Population Apoptotic (%) [12]: 81% | Population Fragmented Nuclei (%) [12]: 34% | Population Healthy Nuclei (%) [12]: 35% | Population Hoechst High Intensity Objects (%) [12]: 8% | Population Membrane Permeable-Phenotype (%) [12]: 57% | Population Mitochondria Different-Phenotype (%) [12]: 51% | Population Mitotic Cells (%) [12]: 18% | Population Normal (%) [12]: 91% | Population Pyknosed Nuclei (%) [12]: 29% | Population Tubulin-Different-Phenotype (%) [12]: 57% | Total Cell Count [12]: 139
